Laboratory results published in ChEMBL document CHEMBL3600335 (Bioorg Med Chem Lett, 2015).
In brackets after ≈: the same amount, converted by molar mass. Activity calls are given as the source filed them. The rule behind the calls is not given here.

Assays:
[1] = Selectivity index, ratio of CC50 for African green monkey Vero cells to IC50 for HSV-1 F; assay type: functional
[2] = tested on: Human alphaherpesvirus 1; experiment: Antiviral activity against HSV-1 F infected in African green monkey Vero cells after 2 days by plaque reduction assay; assay type: functional, organism-based; details: Human alphaherpesvirus 1, strain F, 48 h
[3] = tested on: Human alphaherpesvirus 2; experiment: Antiviral activity against HSV-2 G infected in African green monkey Vero cells after 2 days by plaque reduction assay; assay type: functional, organism-based; details: Human alphaherpesvirus 2, strain G, 48 h
[4] = Cytotoxicity against African green monkey Vero cells after 2 days by neutral red uptake assay; assay type: cell-based; details: chlorocebus sabaeus
[5] = tested on: Human alphaherpesvirus 1; experiment: Antiviral activity against HSV-1 KOS infected in African green monkey RC-37 cells assessed as inhibition of viral replication incubated with virus for 1 hr followed by viral adsorbtion to cells for 1 hr measured after 3 days by plaque reduction assay; assay type: functional, organism-based; details: Human alphaherpesvirus 1, KOS
[6] = Selectivity index, ratio of CC50 for African green monkey RC-37 cells to IC50 for HSV-1 KOS; assay type: functional
[7] = Selectivity index, ratio of CC50 for African green monkey Vero cells to IC50 for HSV-2 G; assay type: functional
[8] = Cytotoxicity against African green monkey RC-37 cells assessed as cell viability after 3 days by neutral red uptake assay; assay type: cell-based; details: chlorocebus aethiops
[9] = tested on: Human alphaherpesvirus 1; experiment: Antiviral activity against HSV-1 15577 infected in African green monkey Vero cells assessed as reduction of virus-induced cytopathic effect after 4 to 6 days by light microscopic analysis; assay type: functional, organism-based; details: Human alphaherpesvirus 1, 15577, Vero
[10] = Selectivity index, ratio of CC50 for African green monkey Vero cells to IC50 for HSV-1 7401H; assay type: functional
[11] = tested on: Human alphaherpesvirus 1; experiment: Antiviral activity against HSV-1 7401H infected in African green monkey Vero cells after 2 to 3 days by plaque reduction assay; details: Human alphaherpesvirus 1, 7401H
[12] = Cytotoxicity against African green monkey Vero cells assessed as cell viability after 2 days by trypan blue exclusion assay; assay type: cell-based; details: chlorocebus sabaeus
[13] = target: Human immunodeficiency virus type 1 reverse transcriptase (Human immunodeficiency virus 1) (UniProt Q72547); experiment: Inhibition of HIV-1 reverse transcriptase in human Jurkat cells assessed as ratio MTT activity to reverse transcriptase activity with compound/reverse transcriptase activity with DMSO at 5 ug/ml after 72 hrs; assay type: cell-based
Outline: (§1)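 Jurkat cells infected with HIV-1 in the presence of compound, with DMSO as solvent control. Viability was read by MTT assay and HIV replication by reverse transcriptase activity assay. The value is the ratio MTT activity/(RT activity with compound/RT activity in DMSO).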

[14] = target: Human immunodeficiency virus type 1 reverse transcriptase (Human immunodeficiency virus 1) (UniProt Q72547); experiment: Inhibition of HIV-1 reverse transcriptase in human Jurkat cells assessed as ratio MTT activity to reverse transcriptase activity with compound/reverse transcriptase activity with DMSO at 1 ug/ml after 72 hrs; assay type: cell-based; outline: as §1
[15] = target: Human immunodeficiency virus type 1 reverse transcriptase (Human immunodeficiency virus 1) (UniProt Q72547); experiment: Inhibition of HIV-1 reverse transcriptase at 37.5 to 150 ug/ml by Roche colorimetric assay
[16] = target: T1, Albumin (Homo sapiens, UniProt P02768); experiment: Binding affinity to human serum albumin with excitation at 295 nm after 30 mins by fluorescence spectrophotometric analysis; assay type: ADME
[17] = Selectivity index, ratio of CC50 for African green monkey Vero cells to IC50 for HSV-2 186; assay type: functional
[18] = Solubility of the compound in water at room temperature; assay type: physicochemical
[19] = target: T1, Albumin; experiment: Binding affinity to human serum albumin with excitation at 285 nm assessed as association constant by fluorescence emission spectroscopic analysis; assay type: ADME; details: isolated protein, 0.285 µM
[20] = target: T1, Albumin; experiment: Binding affinity to human serum albumin with excitation at 285 nm by fluorescence emission spectroscopic analysis; assay type: ADME
Outline: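 Human serum albumin was titrated by fluorescence with the compound, using excitation at 285 nm. Kd was calculated from the titration spectra.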

[21] = target: T1, Albumin; experiment: Binding affinity to human serum albumin with excitation at 285 nm after 30 mins by fluorescence spectrophotometric analysis; assay type: ADME
[22] = tested on: Human alphaherpesvirus 2; experiment: Antiviral activity against HSV-2 186 infected in African green monkey Vero cells assessed as inhibition of viral yield after 48 hrs by crystal violet staining; assay type: functional, cell-based, strain 186
Outline: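 Viral replication yield reduction assay against HSV-2 strain 186 over a range of drug concentrations. Viral titer was averaged from quadruplicate samples at each concentration, and IC50 was calculated from the titers. Compounds were tested in two separate experiments.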

[23] = Cytotoxicity against African green monkey Vero cells assessed as cell viability after 48 hrs by Alamar Blue assay; assay type: cell-based; details: chlorocebus sabaeus
[24] = tested on: Human alphaherpesvirus 1; experiment: Antiviral activity against HSV-1 15578 infected in African green monkey Vero cells assessed as reduction of virus-induced cytopathic effect after 4 to 6 days by light microscopic analysis; assay type: functional, organism-based; details: Human alphaherpesvirus 1, 15578, Vero
[25] = Selectivity index, ratio of CC50 for African green monkey Vero cells to IC50 for HSV-1 15578; assay type: functional
[26] = Cytotoxicity against African green monkey Vero cells assessed as cell viability after 3 days by MTT assay; assay type: cell-based; details: chlorocebus sabaeus
[27] = Human alphaherpesvirus 2, strain 186, Vero, 48 h

T1 sequence (P02768 whole entry): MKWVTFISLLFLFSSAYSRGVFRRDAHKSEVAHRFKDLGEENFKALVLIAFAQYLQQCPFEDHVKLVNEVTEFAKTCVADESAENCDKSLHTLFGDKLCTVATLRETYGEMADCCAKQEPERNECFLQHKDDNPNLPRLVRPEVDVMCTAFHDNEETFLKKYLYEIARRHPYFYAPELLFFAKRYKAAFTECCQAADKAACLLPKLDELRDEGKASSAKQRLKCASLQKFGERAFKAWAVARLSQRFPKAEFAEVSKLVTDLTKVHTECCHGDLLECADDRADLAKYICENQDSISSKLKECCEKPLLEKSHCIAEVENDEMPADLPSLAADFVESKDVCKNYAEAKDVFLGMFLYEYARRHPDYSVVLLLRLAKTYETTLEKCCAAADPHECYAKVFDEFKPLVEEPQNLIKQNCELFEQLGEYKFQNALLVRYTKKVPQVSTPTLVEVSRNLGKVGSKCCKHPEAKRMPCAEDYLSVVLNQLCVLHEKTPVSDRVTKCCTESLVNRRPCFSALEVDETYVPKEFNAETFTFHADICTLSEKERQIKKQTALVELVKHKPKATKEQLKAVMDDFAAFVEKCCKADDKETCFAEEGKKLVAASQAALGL

Compound: C=C(C)[C@@H]1CC[C@]2(CO)CC[C@]3(C)[C@H](CC[C@@H]4[C@@]5(C)CC[C@H](O)C(C)(C)[C@@H]5CC[C@]43C)[C@@H]12 [BETULIN]
- Ratio CC50/IC50 [1]: 183
- IC50 [2]: 0.9 µM
- IC50 [3]: 9.4 µM
- CC50 at 48 h [4]: 165 µM
- IC50 [5]: 0.7 µM
- Ratio CC50/IC50 [6]: 71
- Ratio CC50/IC50 [7]: 17.6
- CC50 at 72 h [8]: 49.7 µM

Compound: C=C(C)[C@@H]1CC[C@]2(C(=O)O)CC[C@]3(C)[C@H](CC[C@@H]4[C@@]5(C)CC[C@@H](O)[C@@](C)(C(=O)O)[C@@H]5CC[C@]43C)[C@@H]12
- IC50 [9]: 64.4 µM

Compound: C=C(C)[C@@H]1CC[C@]2(C(=O)O)CC[C@]3(C)[C@H](CC[C@@H]4[C@@]5(C)CCC(=O)C(C)(C)[C@@H]5CC[C@]43C)[C@@H]12 [BETUNOLIC ACID]
- Ratio CC50/IC50 [10]: 6.2
- IC50 [11]: 5.7 µM
- CC50 at 48 h [12]: 35.6 µM

Compound: C=C(C)[C@@H]1CC[C@]2(C(=O)O)CC[C@]3(C)[C@H](CC[C@@H]4[C@@]5(C)CC[C@H](O)C(C)(C)[C@@H]5CC[C@]43C)[C@@H]12
- Ratio [13]: 0.649
- Ratio [14]: 0.158
- inhibition [15]: inactive

Compound: C=C(C)[C@@H]1CC[C@]2(C(=O)O)CC[C@]3(C)[C@H](CC[C@@H]4[C@@]5(C)CC[C@H](O)C(C)(C)[C@@H]5CC[C@]43C)[C@@H]12 [BETULINIC ACID]
- Kd [16]: 1.3 µM
- Ratio CC50/IC50 [17]: >62.5
- IC50 [5]: 0.7 µM
- solubility [18]: 0.02 µg/mL (≈ 0.0438 µM)
- Ratio CC50/IC50 [6]: 15.6
- Ka [19]: 1.685 ×10⁶ /M
- Kd [20]: 0.593 µM
- CC50 at 72 h [8]: 10.9 µM
- Kd [21]: 4.5 µM
- IC50 [22, 27]: 1.6 µM

Compound: C=C(C)[C@@H]1CC[C@]2(C(=O)[O-])CC[C@]3(C)[C@H](CC[C@@H]4[C@@]5(C)CC[C@H](O)C(C)(C)[C@@H]5CC[C@]43C)[C@@H]12.CCCCCCCCCCCC[N+](C)(C)Cc1ccccc1
- Kd [16]: 1.9 µM
- Ratio CC50/IC50 [17]: 1.7
- CC50 at 48 h [23]: 12 µM
- Kd [21]: 1.6 µM
- IC50 [22, 27]: 7.2 µM

Compound: C=C(C)[C@@H]1CC[C@]2(C(=O)O)CC[C@]3(C)[C@H](CC[C@@H]4[C@@]5(C)CC[C@@H](OS(=O)(=O)O)C(C)(C)[C@@H]5CC[C@]43C)[C@@H]12
- IC50 [24]: 45.7 µM
- Ratio CC50/IC50 [25]: 5
- CC50 at 72 h [26]: 228 µM

Compound: C=C(C)[C@@H]1CC[C@]2(C(=O)N[C@H](C)C(=O)[O-])CC[C@]3(C)[C@H](CC[C@@H]4[C@@]5(C)CC[C@H](O)C(C)(C)[C@@H]5CC[C@]43C)[C@@H]12.CCCCCCCCCCCC[N+](C)(C)Cc1ccccc1
- Kd [16]: 19 µM
- Ratio CC50/IC50 [17]: 11.6
- CC50 at 48 h [23]: 10.5 µM
- Kd [21]: 19 µM
- IC50 [22, 27]: 0.9 µM

Compound: C=C(C)[C@@H]1CC[C@]2(C(=O)[O-])CC[C@]3(C)[C@H](CC[C@@H]4[C@@]5(C)CC[C@H](O)C(C)(C)[C@@H]5CC[C@]43C)[C@@H]12.C[N+](C)(C)CCO
- Kd [16]: 4 µM
- Ratio CC50/IC50 [17]: >111.1
- CC50 at 48 h [23]: > 100 µM
- Kd [21]: 3.9 µM
- IC50 ([22]; vero): 0.9 µM

Compound: C=C(C)[C@@H]1CC[C@]2(C(=O)N[C@H](C)C(=O)[O-])CC[C@]3(C)[C@H](CC[C@@H]4[C@@]5(C)CC[C@H](O)C(C)(C)[C@@H]5CC[C@]43C)[C@@H]12.C[N+](C)(C)CCO
- Kd [16]: 37 µM
- Ratio CC50/IC50 [17]: >166.7
- CC50 at 48 h [23]: > 100 µM
- Kd [21]: 47 µM
- IC50 [22, 27]: 0.6 µM
